The source of these data is ChEMBL document CHEMBL1154547, “Salicylanilide esters of N-protected amino acids as novel antimicrobial agents” (Bioorg Med Chem Lett, 2009).

In data set [1] the test system is Trichophyton mentagrophytes. The data set can be described thus: Antifungal activity against Trichophyton mentagrophytes 445 after 48 hrs by broth microdilution method. The format is functional. Summed up: (§1)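 In vitro antifungal screening against eight strains. Compounds tested at concentrations in the range 62.5–1.95 µmol/L.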
In general terms: Broth dilution looks for growth in wells or tubes with falling amounts of substance.

Data set [2] relates to Candida tropicalis. The data set can be described thus: Antifungal activity against Candida tropicalis ATCC 156 after 48 hrs by broth microdilution method. Format: functional. Particulars: ATCC 156, 48 h. Summed up: as §1
The test system of data set [3] is Pichia kudriavzevii. In words: Antifungal activity against Candida krusei E28 after 48 hrs by broth microdilution method. Format: functional. Summed up: as §1
Data set [4] has as its system Trichosporon beigelii. The data set can be described thus: Antifungal activity against Trichosporon beigelii 1188 after 24 hrs by broth microdilution method. The format is functional. The procedure, abridged:
as §1

The test system of data set [5] is Nakaseomyces glabratus. In words: Antifungal activity against Candida glabrata 20/I after 48 hrs by broth microdilution method. The format is functional. Summed up:
as §1

For data set [6], the system named is Pichia kudriavzevii. In words: Antifungal activity against Candida krusei E28 after 24 hrs by broth microdilution method. The format is functional. Summed up:
as §1

Data set [7] deals with Mycobacterium tuberculosis. In words: Antitubercular activity against Mycobacterium tuberculosis H37Rv by microplate alamar blue assay. Format: functional. For orientation: Alamar Blue is a resazurin reagent that responds to reducing activity.
For data set [8], the system named is Candida albicans. The data set can be described thus: Antifungal activity against Candida albicans ATCC 44859 after 24 hrs by broth microdilution method. The format is functional. Particulars: ATCC 44859, 24 h. The procedure, abridged: as §1
Data set [9] can be described thus: Lipophilicity, log K of the compound. Format: physicochemical. The procedure, abridged: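 Mobile phase used methanol as organic modifier. The capacity factor k was measured and log k calculated from it. Chiral compounds were measured several times.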
The subject of data set [10] is Trichophyton mentagrophytes. In words: Antifungal activity against Trichophyton mentagrophytes 445 after 24 hrs by broth microdilution method. The format is functional. Summed up:
as §1

Data set [11] concerns Candida albicans. In words: Antifungal activity against Candida albicans ATCC 44859 after 48 hrs by broth microdilution method. The format is functional. Particulars: ATCC 44859, 48 h. The procedure, abridged: as §1
In data set [12] the test system is Mycobacterium tuberculosis. The data set can be described thus: Antitubercular activity against Mycobacterium tuberculosis H37Rv at 6.25 ug/ml by microplate alamar blue assay. The format is functional. Summed up: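 Primary single-concentration screen at the TAACF against M. tuberculosis H37Rv (ATCC 27294) in BACTEC 12B medium, read by Microplate Alamar Blue Assay. Each compound was tested at 6.25 per mL, or at the molar equivalent of the highest-molecular-weight compound in its congener series.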

Data set [13] deals with Aspergillus fumigatus. In words: Antifungal activity against Aspergillus fumigatus 231 after 48 hrs by broth microdilution method. The format is functional. Summed up:
as §1

Data set [14] deals with Candida tropicalis. The data set can be described thus: Antifungal activity against Candida tropicalis ATCC 156 after 24 hrs by broth microdilution method. The format is functional. The settings on record: ATCC 156, 24 h. Summed up: as §1
The subject of data set [15] is Lichtheimia corymbifera. The data set can be described thus: Antifungal activity against Absidia corymbifera 272 after 24 hrs by broth microdilution method. Format: functional. Summed up: as §1
Data set [16] deals with Aspergillus fumigatus. In words: Antifungal activity against Aspergillus fumigatus 231 after 24 hrs by broth microdilution method. The format is functional. Summed up: as §1
For data set [17], the system named is Trichosporon beigelii. In words: Antifungal activity against Trichosporon beigelii 1188 after 48 hrs by broth microdilution method. Format: functional. Summed up:
as §1

Data set [18] concerns Nakaseomyces glabratus. In words: Antifungal activity against Candida glabrata 20/I after 24 hrs by broth microdilution method. Format: functional. Summed up: as §1
For data set [19], the system named is Lichtheimia corymbifera. In words: Antifungal activity against Absidia corymbifera 272 after 48 hrs by broth microdilution method. The format is functional. Summed up: as §1

Molecules are shown by their SMILES. Values after ≈ are worked out from the molar mass of the structure shown. Bounds are passed on as bounds.

By IC80 is commonly meant the concentration at which the effect reaches the 80% level. What is called MIC is the lowest concentration that inhibits growth of the organism. Broadly, the inhibition is the change of the read-out against control, counted positive when it falls. As to `CC(C)[C@@H](NC(=O)OCc1ccccc1)C(=O)Oc1ccc(Cl)cc1C(=O)Nc1ccc(Cl)cc1`, the IC80 is 15.6 µg/mL (≈ 30.3 µM) in data set [1]; greater than 62.5 µg/mL in data set [2]; 31.2 µg/mL (≈ 60.6 µM) in data set [3]; greater than 62.5 µg/mL in data set [4]; greater than 62.5 µg/mL in [5]; 31.2 µg/mL (≈ 60.6 µM) in data set [6]. In addition, the IC80 is greater than 62.5 µg/mL in [8]; 15.6 µg/mL (≈ 30.3 µM) in data set [10]; greater than 62.5 µg/mL in [11]; greater than 62.5 µg/mL in [13]; greater than 62.5 µg/mL in [14]; greater than 62.5 µg/mL in data set [15]. For the same compound, the IC80 in [16], in data set [17], in data set [18] and in [19] was greater than 62.5 µg/mL throughout. For the same compound, the MIC in data set [7] was greater than 6.25 µg/mL. Moreover, the “log K” value in data set [9] was 0.9417. For the same compound, the inhibition at 6.25 µg/mL in [12] was determined as 77%.
With `C[C@H](NC(=O)OCc1ccccc1)C(=O)Oc1ccc(Cl)cc1C(=O)Nc1cccc(Cl)c1`, the IC80 in data set [1] is 7.81 µg/mL (≈ 16 µM); in data set [2] it was greater than 62.5 µg/mL; in data set [3] it was 31.2 µg/mL (≈ 64.1 µM); in data set [4], greater than 62.5 µg/mL; in data set [5] it was greater than 62.5 µg/mL; in [6] it was 31.2 µg/mL (≈ 64.1 µM). Besides, the IC80 in data set [8] was 31.2 µg/mL (≈ 64.1 µM); in [10], 7.81 µg/mL (≈ 16 µM); in data set [11], greater than 62.5 µg/mL; in [13], greater than 62.5 µg/mL; in data set [14], greater than 62.5 µg/mL; in data set [15], 15.6 µg/mL (≈ 32.1 µM). The IC80 in data set [16] was 62.5 µg/mL (≈ 128 µM); in [17], greater than 62.5 µg/mL; in data set [18], 31.2 µg/mL (≈ 64.1 µM); in [19], 15.6 µg/mL (≈ 32.1 µM). Moreover, it took 3.13 µg/mL (≈ 6.42 µM) to inhibit growth in data set [7] (MIC). The “log K” value in data set [9] is on record as 0.6995. In [12], at 6.25 µg/mL the inhibition was 97%.
For the compound `O=C(CNC(=O)OCc1ccccc1)Oc1ccc(Cl)cc1C(=O)Nc1ccc(Cl)cc1`, the IC80 was determined as 15.6 µg/mL (≈ 33 µM) in data set [1]; 31.2 µg/mL (≈ 66 µM) in data set [2]; 31.2 µg/mL (≈ 66 µM) in data set [3]; 62.5 µg/mL (≈ 132 µM) in data set [4]; 62.5 µg/mL (≈ 132 µM) in data set [5]; 31.2 µg/mL (≈ 66 µM) in [6]. The IC80 in [8] is 62.5 µg/mL (≈ 132 µM); in [10], 15.6 µg/mL (≈ 33 µM); in data set [11] it was 62.5 µg/mL (≈ 132 µM); in [13], greater than 62.5 µg/mL; in [14], 31.2 µg/mL (≈ 66 µM); in [15], 31.2 µg/mL (≈ 66 µM). In addition, the IC80 is greater than 62.5 µg/mL in [16], greater than 62.5 µg/mL in [17], 62.5 µg/mL (≈ 132 µM) in data set [18] and 62.5 µg/mL (≈ 132 µM) in data set [19]. For the same compound, the MIC in data set [7] is greater than 6.25 µg/mL. Also, in data set [9], the “log K” value came to 0.6367. In data set [12], this compound had an inhibition at 6.25 µg/mL of 16%.
In the case of `CC(C)[C@H](NC(=O)OCc1ccccc1)C(=O)Oc1ccc(Cl)cc1C(=O)Nc1ccc(Cl)cc1`, the IC80 in data set [1] was 15.6 µg/mL (≈ 30.3 µM); in [2], greater than 62.5 µg/mL; in data set [3], 15.6 µg/mL (≈ 30.3 µM); in data set [4], greater than 62.5 µg/mL; in data set [5] it was greater than 62.5 µg/mL; in data set [6] it was 31.2 µg/mL (≈ 60.6 µM). In addition, the IC80 in [8] is greater than 62.5 µg/mL; in [10] it was 15.6 µg/mL (≈ 30.3 µM); in data set [11] it was greater than 62.5 µg/mL; in data set [13] it was greater than 62.5 µg/mL; in [14], greater than 62.5 µg/mL; in data set [15], greater than 62.5 µg/mL. Moreover, the IC80 is greater than 62.5 µg/mL in data set [16], 31.2 µg/mL (≈ 60.6 µM) in data set [17], greater than 62.5 µg/mL in [18] and greater than 62.5 µg/mL in [19]. This compound had a minimal inhibitory concentration (MIC) in data set [7] greater than 6.25 µg/mL. Further, the “log K” value in data set [9] is listed as 0.9421. The compound further had an inhibition at 6.25 µg/mL in [12] of 38%.
As for `OC(Cn1cncn1)(Cn1cncn1)c1ccc(F)cc1F` [FLUCONAZOLE], the IC80 in [1] is 3.91 µg/mL (≈ 12.8 µM); in data set [2], greater than 125 µg/mL; in data set [3] it was 15.6 µg/mL (≈ 51 µM); in data set [4] it was 0.24 µg/mL (≈ 0.784 µM); in [5], 3.91 µg/mL (≈ 12.8 µM); in [6], 3.91 µg/mL (≈ 12.8 µM). The IC80 in [8] is 0.06 µg/mL (≈ 0.196 µM); in data set [10], 1.95 µg/mL (≈ 6.37 µM); in [11] it was 0.12 µg/mL (≈ 0.392 µM); in [13], greater than 125 µg/mL; in data set [14], 0.12 µg/mL (≈ 0.392 µM); in data set [15] it was greater than 125 µg/mL. Besides, the IC80 is greater than 125 µg/mL in data set [16], 0.48 µg/mL (≈ 1.57 µM) in data set [17], 0.98 µg/mL (≈ 3.2 µM) in [18] and greater than 125 µg/mL in [19].
Compound `NNC(=O)c1ccncc1` [ISONIAZID] registered an MIC in [7] of 0.025 µg/mL (≈ 0.182 µM).
